The values below come from ChEMBL document CHEMBL1153740, “Quassinoids from Eurycoma longifolia” (J Nat Prod, 2009).

Structures are written as SMILES.

The test relates to HT-1080. As to the kind of experiment: Cytotoxicity against human HT1080 cells after 72 hrs by MTT assay. In kind it is functional, cell-based. Conditions: HT-1080, 72 h. In a few lines:
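HT-1080 human fibrosarcoma cells, harvested in exponential growth, seeded at 2 × 10^3 cells/well and left 24 h at 37 °C in humidified 5% CO2 to attach. Exposed to varying concentrations of test compounds in medium for 72 h. MTT (0.5 mg/mL) added for 2 h, formazan extracted with DMSO, absorbance read at 550 nm. Viability and IC50 taken from means of three wells.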

Broadly, the IC50 is the point on the concentration scale where inhibition reaches its midpoint. `C[C@H]1[C@H]2OC(=O)[C@@H]1[C@]1(C)C(=O)C=C3[C@@](C)([C@H]1[C@H]2O)[C@H](O)[C@@H](O)[C@H]1O[C@@]31C` gave an IC50 greater than 100 µM. With `C[C@H]1[C@H]2OC(=O)[C@@H]1[C@]1(C)C(=O)C=C3C4(C)OC4C(=O)[C@@H](O)[C@]3(C)[C@H]1[C@H]2O` (stereo partly drawn), the IC50 was greater than 100 µM.

Take `CC1=CC(=O)[C@@H](O)[C@]2(C)[C@H]3[C@@H](O)[C@@H]4OC(=O)[C@@H]([C@H]4C)[C@]3(C)C(=O)C[C@@]12O`: the IC50 was 8.8 µM. In other words, the single-digit micromolar range. As for `CC1=CC(=O)O[C@@H]1[C@@]1(C)C[C@H]2OC(=O)[C@H](O)[C@@]3(O)[C@@H](C)[C@@H](O)[C@@]4(O)OC[C@]23[C@@H]14`, the figure is greater than 100 µM; as for `CC1=CC(=O)[C@@H](O)[C@]2(C)[C@H]3[C@@H](O)[C@H](O)[C@H](C)[C@]4(O)[C@@H](O)C(=O)O[C@H](C[C@@H]12)[C@]34C`, 1.1 µM.

For `CC1=CC(=O)[C@@H](O)[C@]2(C)[C@H]3[C@]4(O)OC[C@@]35[C@@H](C[C@@H]12)OC(=O)[C@H](O)[C@]5(O)[C@@H](C)[C@H]4O`, the IC50 amounted to 90 µM. This IC50 lies about 82-fold higher than the previous one. As for `CC(=O)O[C@@H]1[C@H](C)[C@]2(O)[C@@H](OC(C)=O)C(=O)O[C@@H]3C[C@H]4C(C)=CC(=O)[C@@H](O)[C@]4(C)[C@H]4[C@]1(O)OC[C@]432`, the figure is greater than 100 µM; as for `CC1=CC(=O)[C@@H](O)[C@@]2(C)[C@H]1[C@@H](O)[C@H]1OC(=O)[C@H](O)[C@@]3(O)[C@@H](C)[C@@H](O)[C@H](O)[C@H]2[C@@]13C`, 90 µM.

Compound `CC1=C2C(=O)[C@H](O)[C@]3(C)[C@H]([C@@H](O)[C@@H]4OC(=O)[C@H]3[C@H]4C)[C@@]2(C)[C@H](O)[C@@H](O)C1` registered a 50% inhibitory concentration (IC50) greater than 100 µM. On to `CC1=C[C@H](O)[C@@H](O)[C@@]2(C)[C@H]1[C@@H](O)C(=O)[C@@]1(C)[C@H]3C(=O)O[C@H]([C@@H]3C)[C@H](O)[C@@H]12`, for which the IC50 is 65 µM. This counts as double-digit micromolar. As for `CC1=CC(=O)[C@@H](O)[C@@]2(C)C1=CC(=O)[C@]1(C)[C@@H]2[C@@H](O)[C@@H]2OC(=O)[C@H]1[C@H]2C`, the figure is 5.3 µM. On to `C=C1C[C@H](O)[C@@H](O)[C@@]2(C)[C@H]1CC(=O)[C@@]1(C)[C@H]3C(=O)O[C@H]([C@@H]3C)[C@H](O)[C@@H]12`, for which it took 45 µM to reach half-maximal inhibition (IC50). The compound `CC1=CC(=O)[C@@H](O)[C@@]2(C)[C@H]1[C@@H](O)C(=O)[C@@]1(C)[C@H]3C(=O)O[C@H]([C@@H]3C)[C@H](O)[C@@H]12` returned an IC50 of 5 µM.

For the compound `CC1=CC(=O)[C@@H](O)[C@]2(C)[C@H]3[C@@H](O)[C@@H]4OC(=O)[C@@H]([C@H]4C)[C@]3(C)[C@H](O)C[C@@H]12`, the IC50 came out at 6.2 µM. For the compound `COc1cccc2c1C(=O)c1c(O)c3c(c(O)c1C2=O)C[C@@](O)(C(=O)CO)C[C@@H]3O[C@H]1C[C@H](N)[C@H](O)[C@H](C)O1` [DOXORUBICIN], the IC50 stood at 0.53 µM. Against the preceding compound, the IC50 is about 12-fold lower. With `CC1=C[C@H](O)[C@@H](O)[C@@]2(C)[C@H]1CC(=O)[C@@]1(C)[C@H]3C(=O)O[C@H]([C@@H]3C)[C@H](O)[C@@H]12` [EURYCOLACTONE E] the figure was 7.3 µM. `CC1=CC(=O)[C@@H](O)[C@@]2(C)[C@H]1CC(=O)[C@@]1(C)[C@H]3C(=O)O[C@H]([C@@H]3C)[C@H](O)[C@@H]12` [EURYCOMALACTONE] had an IC50 of 0.98 µM.

Consider `C[C@H]1[C@H]2OC(=O)[C@@H]1[C@]1(C)C(=O)C=C3[C@H](C)C[C@H](O)[C@@H](O)[C@]3(C)[C@H]1[C@H]2O` [EURYCOMALIDE A], for which half-maximal inhibition (IC50) required 90 µM. Compared with the last compound, the IC50 is about 92-fold higher.

`CC1=C[C@H](O)[C@@H](O)[C@@]2(C)C1=CC(=O)[C@]1(C)[C@@H]2[C@@H](O)[C@@H]2OC(=O)[C@H]1[C@H]2C` [EURYCOMALIDE B] returned an IC50 of 39 µM. With `O=c1[nH]cc(F)c(=O)[nH]1` [FLUOROURACIL] the figure was 5.2 µM; with `CC1=CC(=O)[C@]2(C)[C@H]3[C@@H](O)[C@@H]4OC(=O)[C@@H]([C@H]4C)[C@]3(C)C(=O)C[C@@H]12` [LAURYCOLACTONE A], greater than 100 µM. `CC1=CC(=O)[C@@]2(C)C1=CC(=O)[C@]1(C)[C@@H]2[C@@H](O)[C@@H]2OC(=O)[C@H]1[C@H]2C` [LAURYCOLACTONE B] yielded an IC50 greater than 100 µM. As for `CC1=CC(=O)[C@@H](O)[C@@]2(C)[C@H]1[C@@H](O)[C@H]1OC(=O)C3[C@@H](C)[C@H](O)[C@H](O)[C@H]2[C@]31C` (stereo partly drawn) [LONGILACTONE], the figure is 19 µM.
